Activity calls are given as the source filed them.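 How the source made its calls, unless noted: active means viability at or below 10% of carrier control in both of two separate runs; inconclusive means viability at or below 10% in only one of the two runs; inactive means the rest.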

Assay [1] can be described thus: reducers of endogenous Her2 protein level, primary screen, SKBR3 breast tumor cells, AlphaScreen, ATP viability (AID 461;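 active means Her2 level under about 52% in both replicate screens, with viability over 70% of control, limit read from the data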;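 on Her2 level: lower value means less Her2 protein in the cells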;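 on viability: percent of carrier control wells set as 100% viability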). As to conditions: 18-24 h, measured here: SKBR3 viability, ATP luminescence, at 10 µM. Background: Alpha assays give light when donor and acceptor beads are brought close together.
Assay [2] addresses Receptor tyrosine-protein kinase erbB-2 (Homo sapiens) (UniProt P04626). Described as above. As to conditions: 18-24 h, at 10 µM, stronger effect = lower value.
The nature of assay [3]: SK-BR-3 cell growth inhibitors, pilot screen, 24 h, human (AID 572).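 Further: compound exposure lasted between 18 and 24 h rather than exactly 24 h; 100% = carrier-treated control wells.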 As to conditions: SK-BR-3 viability, CellTiter-Glo luminescence, at 10 µM, stronger effect = lower value. (In general: In ATP-based viability assays light output follows the ATP content of the culture.)
A short description of assay [4]: HUVEC growth inhibition – cell-based, human, primary screen (AID 575;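 active means viability at or below 30% in both replicate assays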;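 further: 100% = median of untreated cell wells with 0.1% DMSO on each plate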). As to conditions: HUVEC proliferation, CellTiter-Glo luminescence, 72 h; at 10 µM; stronger effect = lower value. The method in brief: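 System: primary human umbilical vein endothelial cells; Quantity: 1250 endothelial cells in each well; Buffer or medium: supplemented EBM, 2% fetal bovine serum; Doses: one dose, 10 µM final, 0.1% DMSO; Incubation: 72 h compound incubation; Technique: ATP-based CellTiter-Glo luminescent read; Evaluation: percent of median DMSO-control luminescence; Controls: vehicle and MePR control wells.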

The nature of assay [5]: growth inhibitors of H69AR lung tumor, primary screen, human, duplicate replicates (AID 580;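 active means viability at or under a set limit in both replicates, limit being median viability minus 3 SD, cut at about 48% in these data, passing the limit was not always enough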;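 further: 100% = mean luminescence of untreated wells and 0% = no signal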). As to conditions: H69AR lung tumor cells viability, ATP luminescence, 72 h; at 10 µM; stronger effect = lower value.
Assay [6] is described as follows: reversal of MRP1-mediated doxorubicin resistance, pilot screen, H69AR cells, doxorubicin co-treatment (AID 601;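 active means viability loss from added drug above about 55%, and viability with drug at most 40%, in both replicates, limit read from the data, passing the limit was not always enough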). The note with it: CellTiter-Glo, 72 h, at 10 µM; for differential viability (reversal): stronger effect = higher value.
Assay [7] is described as follows: 384-well plate pilot, post-Golgi transport modulator project, inhibition of yeast transport mutant growth (AID 636; in the data active means inhibition above about 31%). The note with it: absorbance 615 nm, about 18 h, stronger effect = higher value.
The nature of assay [8]: growth suppression of yeast trafficking mutant, preliminary HTS, modulators of trafficking downstream of Golgi apparatus project, 1536-format plate, OD 615 nm (AID 637; in the data active means inhibition above about 30%). The note with it: yeast transport mutant growth, absorbance 615 nm, 18 h; stronger effect = higher value.
Setting [9] is: H69AR cells + 2 uM doxorubicin, measured here: viability with 2 uM doxorubicin, stronger effect = lower value.
The mark [10] stands for this setting: H69AR cells, compound alone cytotoxicity.

Receptor tyrosine-protein kinase erbB-2 (Homo sapiens), sequence (P04626 whole entry, looked up): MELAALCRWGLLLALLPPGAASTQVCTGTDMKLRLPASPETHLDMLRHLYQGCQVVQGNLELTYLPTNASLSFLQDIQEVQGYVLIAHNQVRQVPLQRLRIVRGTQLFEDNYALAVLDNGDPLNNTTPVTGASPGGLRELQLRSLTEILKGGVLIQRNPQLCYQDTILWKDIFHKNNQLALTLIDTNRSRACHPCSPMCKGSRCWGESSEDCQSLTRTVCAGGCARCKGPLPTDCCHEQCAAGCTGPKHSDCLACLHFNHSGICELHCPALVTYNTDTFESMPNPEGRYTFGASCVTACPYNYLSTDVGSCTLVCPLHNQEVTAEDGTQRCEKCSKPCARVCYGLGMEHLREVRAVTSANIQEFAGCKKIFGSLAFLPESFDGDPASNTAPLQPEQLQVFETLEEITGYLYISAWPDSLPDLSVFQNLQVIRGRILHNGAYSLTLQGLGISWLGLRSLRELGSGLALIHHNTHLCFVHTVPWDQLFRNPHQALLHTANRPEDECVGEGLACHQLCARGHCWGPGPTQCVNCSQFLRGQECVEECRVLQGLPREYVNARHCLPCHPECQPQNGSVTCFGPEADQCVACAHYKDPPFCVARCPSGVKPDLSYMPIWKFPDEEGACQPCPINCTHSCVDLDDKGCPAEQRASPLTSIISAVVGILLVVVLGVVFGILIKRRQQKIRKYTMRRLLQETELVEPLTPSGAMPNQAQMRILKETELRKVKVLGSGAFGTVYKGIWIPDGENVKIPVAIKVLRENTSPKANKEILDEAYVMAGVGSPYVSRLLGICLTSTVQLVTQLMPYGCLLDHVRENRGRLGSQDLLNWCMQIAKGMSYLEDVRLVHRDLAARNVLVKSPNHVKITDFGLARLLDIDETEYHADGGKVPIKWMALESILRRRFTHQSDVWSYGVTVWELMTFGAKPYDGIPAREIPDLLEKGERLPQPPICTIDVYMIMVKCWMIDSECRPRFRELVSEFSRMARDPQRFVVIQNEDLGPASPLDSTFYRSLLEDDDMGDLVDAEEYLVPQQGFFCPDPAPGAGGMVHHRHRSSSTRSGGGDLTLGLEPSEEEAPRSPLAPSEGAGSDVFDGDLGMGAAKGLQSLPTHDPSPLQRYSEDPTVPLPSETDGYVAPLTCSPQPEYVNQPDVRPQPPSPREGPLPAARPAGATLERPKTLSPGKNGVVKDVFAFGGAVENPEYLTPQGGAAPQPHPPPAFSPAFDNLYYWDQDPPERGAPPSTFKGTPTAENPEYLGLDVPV

In general, viability refers to a read-out of living cells in per cent, often relative to untreated cells. In general, inhibition refers to the change of the read-out against control, counted positive when it falls. Regarding `COc1ccc(C(=O)NCCn2ccc3ccccc32)c(OC)c1`, the viability in assay [1] was 95%; in assay [3], 95% (inactive); in assay [4], 88.7% (inactive); in assay [5], 87.7% (inactive); in assay [6] (setting [9]), 87.9%; in assay [6] (setting [10]), 87.7%. Also, the Her2 level in assay [2] was 81% (inactive). Moreover, in assay [6] (H69AR cells + 2 uM doxorubicin), the differential viability (reversal) is -0.23% (inactive). Also, the inhibition in assay [7] is -6.49% (inactive); in assay [8] it was 1.11% (inactive).
Take `Nc1ccc(-c2ccc(N)cc2C(F)(F)F)c(C(F)(F)F)c1`: the viability was 94% in assay [1]; 94% (inactive) in assay [3]; 75.1% (inactive) in assay [4]; 68.6% (inactive) in assay [5]; 82.3% in assay [6] (setting [9]); 68.6% in assay [6] (setting [10]). Moreover, in assay [2], the Her2 level is 80% (inactive). In addition, the differential viability (reversal) in assay [6] (H69AR cells + 2 uM doxorubicin) is -13.7% (inactive). Moreover, the inhibition was -0.65% (inactive) in assay [7] and -0.66% (inactive) in assay [8].
As for `O=C(CCSc1ccccc1)N1CCN(C(=O)c2ccco2)CC1`, the viability was 99% in assay [1]; 99% (inactive) in assay [3]; 93.1% (inactive) in assay [4]; 95.1% (inactive) in assay [5]; 84.1% in assay [6] (setting [9]); 95.1% in assay [6] (setting [10]). In addition, the Her2 level in assay [2] is 99.5% (inactive). For the same compound, in assay [6] (H69AR cells + 2 uM doxorubicin), the differential viability (reversal) is 11% (inactive). Further, the inhibition was -0.79% (inactive) in assay [7] and -0.32% (inactive) in assay [8].
Regarding `O=C1CC(N2CCOCC2)C(=O)N1c1ccccc1Cl` (stereo not given), the viability in assay [1] is 103%; in assay [3], 103% (inactive); in assay [4], 87.2% (inactive); in assay [5] it was 104% (inactive); in assay [6] (setting [9]), 96.6%; in assay [6] (setting [10]) it was 104%. Also, the Her2 level in assay [2] was 87.5% (inactive). Also, in assay [6] (H69AR cells + 2 uM doxorubicin), the differential viability (reversal) is 7.5% (inactive). In addition, the inhibition in assay [7] is -6.4% (inactive); in assay [8] it was -5.24% (inactive).
With `Cc1ccc(NCC(O)C(O)C(O)CO)cc1C` (stereo not given), the viability is 113% in assay [1]; 113% (inactive) in assay [3]; 93.4% (inactive) in assay [4]; 94.3% (inactive) in assay [5]; 96.6% in assay [6] (setting [9]); 94.3% in assay [6] (setting [10]). Further, the Her2 level in assay [2] was 104% (inactive). Further, the differential viability (reversal) in assay [6] (H69AR cells + 2 uM doxorubicin) is -2.34% (inactive). The inhibition in assay [7] is -6.93% (inactive); in assay [8], -8.1% (inactive).
For the compound `COc1cc(CN(C)CC(=O)c2[nH]c(C)c(C(C)=O)c2C)ccc1OC(F)F`, the viability in assay [1] was 104%; in assay [3] it was 104% (inactive); in assay [4], 97.3% (inactive); in assay [5], 85% (inactive); in assay [6] (setting [9]) it was 78.6%; in assay [6] (setting [10]), 85%. In addition, the Her2 level in assay [2] was 82.5% (inactive). Also, the differential viability (reversal) in assay [6] (H69AR cells + 2 uM doxorubicin) was 6.44% (inactive). Further, the inhibition in assay [7] was -5.2% (inactive); in assay [8], -5.08% (inactive).
In the case of `O=C(CN1C(=O)C2CC=C(Cl)CC2C1=O)Nc1ccc(C(=O)O)cc1` (stereo not given), the viability in assay [1] was 127%; in assay [3], 127% (inactive); in assay [4], 99.1% (inactive); in assay [5], 94.7% (inactive); in assay [6] (setting [9]), 95.4%; in assay [6] (setting [10]) it was 94.7%. Further, the Her2 level in assay [2] was 101% (inactive). Besides, in assay [6] (H69AR cells + 2 uM doxorubicin), the differential viability (reversal) is -0.64% (inactive). The figures for the inhibition in assay [7] and in assay [8] were -3.55% (inactive) and -0.16% (inactive), respectively.
With `COC(=O)COc1ccc(S(=O)(=O)NCCC2=CCCCC2)cc1`, the viability was 99% in assay [1]; 99% (inactive) in assay [3]; 10.6% (active) in assay [4]; 95% (inactive) in assay [5]; 98.7% in assay [6] (setting [9]); 95% in assay [6] (setting [10]). The Her2 level in assay [2] is 83.5% (inactive). Besides, the differential viability (reversal) in assay [6] (H69AR cells + 2 uM doxorubicin) is -3.67% (inactive). In addition, the values for the inhibition in assay [7] and in assay [8] were 0% (inactive) and -1.13% (inactive), respectively.
As to `CC(=O)c1coc2ccc(OCC(=O)O)cc12`, the viability was 104% in assay [1]; 104% (inactive) in assay [3]; 105% (inactive) in assay [4]; 98% (inactive) in assay [5]; 92.7% in assay [6] (setting [9]); 98% in assay [6] (setting [10]). For the same compound, in assay [2], the Her2 level was 90.5% (inactive). Moreover, the differential viability (reversal) in assay [6] (H69AR cells + 2 uM doxorubicin) was 5.29% (inactive). The inhibition was -4% (inactive) in assay [7] and -4.26% (inactive) in assay [8].
Consider `CCCCc1ccc(NC(=O)N[C@H](C(=O)O)C(C)CC)cc1` (stereo not given in full), for which the viability is 112% in assay [1]; 112% (inactive) in assay [3]; 79.5% (inactive) in assay [4]; 99.7% (inactive) in assay [5]; 90.8% in assay [6] (setting [9]); 99.7% in assay [6] (setting [10]). In addition, in assay [2], the Her2 level was 82% (inactive). Also, the differential viability (reversal) in assay [6] (H69AR cells + 2 uM doxorubicin) was 8.86% (inactive). Moreover, the inhibition in assay [7] was -5.92% (inactive); in assay [8] it was -2.38% (inactive).
On to `CCn1nnc(-c2ccccc2NC(=O)c2ccc(-n3cnnn3)cc2)n1`, for which the viability was 95.5% in assay [1]; 95.5% (inactive) in assay [3]; 67.7% (inactive) in assay [4]; 75.7% (inactive) in assay [5]; 73.9% in assay [6] (setting [9]); 75.7% in assay [6] (setting [10]). In addition, in assay [2], the Her2 level was 87% (inactive). Further, the differential viability (reversal) in assay [6] (H69AR cells + 2 uM doxorubicin) is 1.74% (inactive). Besides, the inhibition in assay [7] is -0.79% (inactive); in assay [8], 1.15% (inactive).
For `Cc1ccc(NC(=O)CN2CC(C)SC2=NC2CCCCC2)cc1` (stereo not given), the viability is 84.5% in assay [1]; 84.5% (inactive) in assay [3]; 96% (inactive) in assay [4]; 83.9% (inactive) in assay [5]; 83% in assay [6] (setting [9]); 83.9% in assay [6] (setting [10]). In addition, the Her2 level in assay [2] is 113% (inactive). Also, the differential viability (reversal) in assay [6] (H69AR cells + 2 uM doxorubicin) is 0.935% (inactive). The inhibition was -6.8% (inactive) in assay [7] and 1.94% (inactive) in assay [8].
`CN(C)c1ccc(NC(=O)c2cc3c(=O)n4ccccc4nc3n2C)cc1`: the viability was 87.5% in assay [1]; 87.5% (inactive) in assay [3]; 97.8% (inactive) in assay [4]; 80.3% (inactive) in assay [5]; 83.8% in assay [6] (setting [9]); 80.3% in assay [6] (setting [10]). Further, the Her2 level in assay [2] was 72.5% (inactive). In addition, in assay [6] (H69AR cells + 2 uM doxorubicin), the differential viability (reversal) is -3.47% (inactive). The values for the inhibition in assay [7] and in assay [8] were -0.54% (inactive) and 14.1% (inactive), respectively.
For `CCn1c(SCC(=O)N2CCOCC2)nc2c(c1=O)SC(C)C2` (stereo not given), the viability was 95% in assay [1]; 95% (inactive) in assay [3]; 97.3% (inactive) in assay [4]; 88% (inactive) in assay [5]; 81.7% in assay [6] (setting [9]); 88% in assay [6] (setting [10]). Also, the Her2 level in assay [2] is 112% (inactive). For the same compound, in assay [6] (H69AR cells + 2 uM doxorubicin), the differential viability (reversal) was 6.23% (inactive). In addition, the inhibition in assay [7] is -7.53% (inactive); in assay [8], -4.92% (inactive).

The values above are taken from PubChem BioAssay.
